Test results taken from ChEMBL document CHEMBL4219037, “Modified biphenyl Hsp90 C-terminal inhibitors for the treatment of cancer” (Bioorg Med Chem Lett, 2017).
Calls of active or inactive are those of the source. The rule behind the calls is not given here.

What was measured:
MCF7 = experiment: Antiproliferative activity against human MCF7 cells after 72 hrs by MTS assay; type: functional, cell-based; details: MCF7, 72 h
Outline: (§1)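 Cells kept in Advanced DMEM/F12 at 37 °C, 5% CO2, humidified. Seeded at 3000 cells/well, left 24 h, then given compound or vehicle in DMSO (1% DMSO final) at varying concentrations for 72 h. Viable cells read by MTS/PMS proliferation kit. Vehicle wells set to 100% proliferation. IC50 as mean ± SD of at least three separate experiments run in triplicate.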

[1] = Antiproliferative activity against human LNCaP-LN3 cells after 72 hrs by MTS assay; type: functional, cell-based; details: LNCaP-LN3, 72 h; outline: as §1
[2] = Antiproliferative activity against human PC3MM2 cells after 72 hrs by MTS assay; type: functional, cell-based; details: PC3MM2, 72 h; outline: as §1
SK-BR-3 = experiment: Antiproliferative activity against human SKBR3 cells after 72 hrs by MTS assay; type: functional, cell-based; details: SK-BR-3, 72 h; outline: as §1
[3] = target: T1, Heat shock protein HSP90 (Homo sapiens) (UniProt P07900+P08238); experiment: Inhibition of […] HSP90 in human MCF7 cells assessed as reduction in HSP90 expression at 2.945 to 29.45 uM after 24 hrs by Western blot analysis relative to control; type: cell-based
[4] = target: T1, Heat shock protein HSP90 (Homo sapiens); experiment: Inhibition of C-terminal HSP90 in human MCF7 cells assessed as degradation of HER2 at 2.945 to 29.45 uM after 24 hrs by Western blot analysis relative to control; type: cell-based
[5] = target: T1, Heat shock protein HSP90 (Homo sapiens); experiment: Inhibition of C-terminal HSP90 in human MCF7 cells assessed as degradation of cRAF at 2.945 to 29.45 uM after 24 hrs by Western blot analysis relative to control; type: cell-based
[6] = target: T1, Heat shock protein HSP90 (Homo sapiens); experiment: Inhibition of C-terminal HSP90 in human MCF7 cells assessed as degradation of cyclin D1 at 2.945 to 29.45 uM after 24 hrs by Western blot analysis relative to control; type: cell-based
[7] = target: T1, Heat shock protein HSP90 (Homo sapiens); experiment: Inhibition of C-terminal HSP90 in human MCF7 cells assessed as degradation of cRAF at 4.49 to 44.95 uM after 24 hrs by Western blot analysis relative to control; type: cell-based
[8] = target: T1, Heat shock protein HSP90 (Homo sapiens); experiment: Inhibition of C-terminal HSP90 in human MCF7 cells assessed as degradation of HER2 at 4.49 to 44.95 uM after 24 hrs by Western blot analysis relative to control; type: cell-based
[9] = target: T1, Heat shock protein HSP90 (Homo sapiens); experiment: Inhibition of […] HSP90 in human MCF7 cells assessed as reduction in HSP90 expression at 4.49 to 44.95 uM after 24 hrs by Western blot analysis relative to control; type: cell-based
[10] = target: T1, Heat shock protein HSP90 (Homo sapiens); experiment: Inhibition of C-terminal HSP90 in human MCF7 cells assessed as degradation of cyclin D1 at 4.49 to 44.95 uM after 24 hrs by Western blot analysis relative to control; type: cell-based

Row | IC50 (MCF7) | IC50 (SK-BR-3) | inhibition [3] | inhibition [4] | inhibition [5] | inhibition [6] | inhibition [7] | inhibition [8] | inhibition [9] | inhibition [10] | SMILES | IC50 [1] | IC50 [2]
1 | 8.71 µM | 5.72 µM | – | – | – | – | – | – | – | – | COc1cccc(-c2cc(C(=O)NCCc3c(OC)cc(OC4CCN(C)CC4)cc3-c3cccc(F)c3)ccc2OC)c1 | > 100 µM | 32.1 µM
2 | 5.89 µM | 7.59 µM | inactive | Active | Active | Active | – | – | – | – | CC(C)=CCc1cc(C(=O)NCCc2c(O)cc(OC3CCN(C)CC3)cc2-c2cccc(F)c2)ccc1O | 22.8 µM | 1.32 µM
3 | 15.4 µM | 23.7 µM | – | – | – | – | – | – | – | – | COc1cccc(-c2cc(C(=O)NCCc3ccc(OC4CCN(C)CC4)cc3-c3cccc(F)c3)ccc2OC)c1 | 22.5 µM | 5.49 µM
4 | 9.14 µM | 7.81 µM | – | – | – | – | – | – | – | – | COc1cccc(-c2cc(C(=O)NCCc3cc(C)c(OC4CCN(C)CC4)cc3-c3cccc(F)c3)ccc2OC)c1 | 20.8 µM | 13.9 µM
5 | 44.7 µM | 49.4 µM | – | – | – | – | – | – | – | – | COc1cccc(-c2cc(C(=O)NCCc3c(OC)cc(O[C@@H]4OC(C)(C)[C@H](OC)[C@@H](O)[C@H]4O)cc3-c3cccc(F)c3)ccc2OC)c1 | 8.09 µM | 10.6 µM
6 | 11.3 µM | 15.3 µM | – | – | – | – | – | – | – | – | COc1cccc(-c2cc(C(=O)NCCc3ccc(OC4CCN(C)CC4)c(N)c3-c3cccc(F)c3)ccc2OC)c1 | 22.4 µM | 18.9 µM
7 | 11.3 µM | 9.29 µM | – | – | – | – | – | – | – | – | COc1cccc(-c2cc(C(=O)NCCc3ccc(OC4CCN(C)CC4)c(O)c3-c3cccc(F)c3)ccc2OC)c1 | 22.4 µM | 8.61 µM
8 | 7.86 µM | 8.16 µM | – | – | – | – | – | – | – | – | COc1cc(OC2CCN(C)CC2)cc(-c2cccc(F)c2)c1CCNC(=O)c1ccc(O)c(CC=C(C)C)c1 | > 100 µM | 1.84 µM
9 | 35.6 µM | 15.2 µM | – | – | – | – | – | – | – | – | CC(C)=CCc1cc(C(=O)NCCc2cc(C)c(OC3CCN(C)CC3)cc2-c2cccc(F)c2)ccc1O | > 100 µM | > 100 µM
10 | 12.2 µM | 15.7 µM | – | – | – | – | – | – | – | – | COc1cccc(-c2cc(C(=O)NCCc3c(O)cc(OC4CCN(C)CC4)cc3-c3cccc(F)c3)ccc2OC)c1 | 44.8 µM | > 50 µM
11 | 23.8 µM | 23.5 µM | – | – | – | – | – | – | – | – | COc1cccc(-c2cc(C(=O)NCCc3c(O)cc(O[C@@H]4OC(C)(C)[C@H](OC)[C@@H](O)[C@H]4O)cc3-c3cccc(F)c3)ccc2OC)c1 | > 50 µM | > 50 µM
12 | > 500 µM | > 500 µM | – | – | – | – | – | – | – | – | CO[C@@H]1[C@@H](O)[C@@H](O)[C@H](Oc2ccc(CCNC(C)=O)c(-c3cccc(F)c3)c2)OC1(C)C [CEMDOMESPIB] | > 500 µM | > 500 µM
13 | > 50 µM | > 50 µM | – | – | – | – | – | – | – | – | COc1cccc(-c2cc(C(=O)NCCc3ccc(O[C@@H]4OC(C)(C)[C@H](OC)[C@@H](O)[C@H]4O)cc3-c3cccc(F)c3)ccc2OC)c1 | 15.9 µM | > 50 µM
14 | > 50 µM | 43.9 µM | – | – | – | – | – | – | – | – | COc1cccc(-c2cc(C(=O)NCCc3cc(C)c(O[C@@H]4OC(C)(C)[C@H](OC)[C@@H](O)[C@H]4O)cc3-c3cccc(F)c3)ccc2OC)c1 | > 100 µM | > 100 µM
15 | 8.99 µM | 43.5 µM | – | – | – | – | Active | Active | inactive | Active | COc1cccc(-c2cc(C(=O)NCCc3ccc(O[C@@H]4OC(C)(C)[C@H](OC)[C@@H](O)[C@H]4O)c(C)c3-c3cccc(F)c3)ccc2OC)c1 | 25.1 µM | > 50 µM
16 | 17.8 µM | 21.3 µM | – | – | – | – | – | – | – | – | COc1cccc(-c2cc(C(=O)NCCc3ccc(OC4CCN(C)CC4)c(C)c3-c3cccc(F)c3)ccc2OC)c1 | > 50 µM | > 50 µM
17 | 1.45 µM | 3.25 µM | – | – | – | – | – | – | – | – | CC(C)=CCc1cc(C(=O)NCCc2ccc(OC3CCN(C)CC3)c(O)c2-c2cccc(F)c2)ccc1O | 23.1 µM | 42.3 µM
